Results from ChEMBL document CHEMBL1148725, “2,2,2-Trichloro-N-({2-[2-(dimethylamino)ethyl]-1,3-dioxo-2,3-dihydro-1H-benzo[de]isoquinolin- 5-yl}carbamoyl)acetamide (UNBS3157), a novel nonhematotoxic naphthalimide derivative with potent antitumor activity” (J Med Chem, 2007).
Calls of active or inactive are those of the source. The calls are words filed in the database; no cut-off is given here.

Legend:
PC-3 = assay: Induction of senescence in human PC3 cells; type: functional, cell-based
Summary of the method: (§1)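 SA-β-galactosidase staining of PC-3 and DU-145 prostate cancer cells after 72 h at 10 µM; adriamycin 20 nM as positive control; expressed as percentage of positively stained cells.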

DU-145 = assay: Induction of senescence in human DU145 cells; type: functional, cell-based; summary of the method: as §1
[1] = Antiproliferative activity against Hs683 cells after 72 hrs by MTT assay; type: functional, cell-based, Homo sapiens, Hs 683; conditions: Homo sapiens, Hs 683, 72 h
Summary of the method: (§2)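 Cells cultured with each compound for three days; growth then read by the MTT colorimetric assay and reported as IC50 (µM).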

[2] = Antiproliferative activity against U373MG cells after 72 hrs by MTT assay; type: functional, cell-based, Homo sapiens, U-373MG ATCC; conditions: Homo sapiens, U373 MG, 72 h; summary of the method: as §2
HCT-15 = assay: Antiproliferative activity against HCT15 cells after 72 hrs by MTT assay; type: functional, cell-based, Homo sapiens; conditions: Homo sapiens, HCT-15, 72 h; summary of the method: as §2
LoVo = assay: Antiproliferative activity against LoVo cells after 72 hrs by MTT assay; type: functional, cell-based, Homo sapiens; conditions: Homo sapiens, LoVo, 72 h; summary of the method: as §2
A549 [3] = assay: Antiproliferative activity against A549 cells after 72 hrs by MTT assay; type: functional, cell-based, Homo sapiens; conditions: Homo sapiens, A549, 72 h; summary of the method: as §2
MCF7 [4] = assay: Antiproliferative activity against MCF7 cells after 72 hrs by MTT assay; type: functional, cell-based, Homo sapiens; summary of the method: as §2
[5] = Toxicity in ip dosed B6D2F1 mouse; type: organism-based; conditions: in vivo
Summary of the method: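 Acute MTD was set by a single i.p. dose to groups of three healthy female B6D2F1 mice, at 2.5, 5, 10, 20, 40, 80 and 160 mg/kg. The MTD is the dose just below the lowest dose that killed at least one mouse.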

L1210 [6] = assay: Antitumor activity in L1210 cells xenografted B6D2F1 mouse at 10 mg/kg, ip relative to control; type: functional; conditions: route intraperitoneal
Summary of the method: (§3)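 Mice grafted with L1210 leukaemia cells on day 0, then dosed i.p. four times weekly on days 1-4 and 8-11. Five mice per group. Outcome is %T/C, the median survival of treated over control. Kruskal-Wallis test followed by Dunn comparisons against control.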

A549 [7] = assay: Antitumor activity against human A549 cells xenografted in mouse at 10 mg/kg, iv; type: functional, organism-based; parameters: dose 10 mg/kg
Summary of the method: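 Human A549 NSCLC cells grafted orthotopically into the lungs of immunocompromised mice. Compound given i.v. at 10 mg/kg. Survival gain assessed by survival curve analysis.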

[8] = molecular target: T1, DNA topoisomerase 1 (Homo sapiens) (UniProt P11387); assay: Inhibition of human topoisomerase 1 by DNA unwinding test
T1 sequence (whole entry): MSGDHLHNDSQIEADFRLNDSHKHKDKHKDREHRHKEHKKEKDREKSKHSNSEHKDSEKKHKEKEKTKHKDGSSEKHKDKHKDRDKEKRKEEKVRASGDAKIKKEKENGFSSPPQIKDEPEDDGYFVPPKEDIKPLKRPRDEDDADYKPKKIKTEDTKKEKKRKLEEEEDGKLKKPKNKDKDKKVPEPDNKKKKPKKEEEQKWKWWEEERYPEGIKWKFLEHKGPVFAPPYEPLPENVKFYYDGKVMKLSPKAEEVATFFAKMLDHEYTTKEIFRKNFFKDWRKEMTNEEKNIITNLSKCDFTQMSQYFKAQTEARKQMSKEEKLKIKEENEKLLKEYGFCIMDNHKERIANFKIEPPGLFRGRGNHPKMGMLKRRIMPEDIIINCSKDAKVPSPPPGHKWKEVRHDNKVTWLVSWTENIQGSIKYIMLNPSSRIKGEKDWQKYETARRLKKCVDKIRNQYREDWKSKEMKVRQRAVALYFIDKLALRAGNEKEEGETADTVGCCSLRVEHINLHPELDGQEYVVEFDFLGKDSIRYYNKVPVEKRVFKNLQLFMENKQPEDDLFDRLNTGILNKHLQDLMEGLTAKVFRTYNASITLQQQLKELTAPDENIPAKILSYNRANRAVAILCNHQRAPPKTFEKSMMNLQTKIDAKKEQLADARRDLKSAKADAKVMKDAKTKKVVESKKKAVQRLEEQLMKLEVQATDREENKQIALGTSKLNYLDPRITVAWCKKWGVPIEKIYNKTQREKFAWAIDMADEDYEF
Summary of the method: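 DNA unwinding assay: relaxed pBR322 plasmid converted to supercoiled form in presence of topoisomerase I; compounds at final 4–32 µM (one up to 15–55 µM); ethidium bromide-stained agarose gels; UC50 taken as concentration shifting relaxed band to midpoint between supercoiled and relaxed states.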

[9] = molecular target: DNA topoisomerase 2-alpha (Homo sapiens) (UniProt P11388); assay: Inhibition of human topoisomerase 2-mediated kinetoplast DNA […] at 50 uM
Summary of the method: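 Topoisomerase II strand-passage activity by kDNA decatenation; compounds at 50 µM; catenated networks stay in wells, decatenated kDNA enters ethidium bromide-stained agarose gel; no-enzyme and no-drug reactions as controls.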

MCF7 [10] = assay: Induction of apoptosis in human MCF7 cells assessed as p53 activation; type: functional, cell-based
Summary of the method: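 MCF-7 cells treated and p53 activation assessed by immunoblotting, with tubulin as loading control. Adriamycin (2.5 µM, 24 h) served as positive control.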

Homo sapiens = species on record: Homo sapiens; assay: Inhibition of human topoisomerase 2 at 50 uM by plasmid linearization assay
MDA-MB-231 = assay: Antitumor activity against human MDA-MB-231 cells xenografted in immunocompromised mouse at 10 mg/kg, iv
L1210 [11] = assay: Antitumor activity in L1210 cells xenografted B6D2F1 mouse at 20 mg/kg, ip relative to control; type: functional; conditions: route intraperitoneal; summary of the method: as §3

Sequence of DNA topoisomerase 2-alpha (Homo sapiens) (P11388 whole entry): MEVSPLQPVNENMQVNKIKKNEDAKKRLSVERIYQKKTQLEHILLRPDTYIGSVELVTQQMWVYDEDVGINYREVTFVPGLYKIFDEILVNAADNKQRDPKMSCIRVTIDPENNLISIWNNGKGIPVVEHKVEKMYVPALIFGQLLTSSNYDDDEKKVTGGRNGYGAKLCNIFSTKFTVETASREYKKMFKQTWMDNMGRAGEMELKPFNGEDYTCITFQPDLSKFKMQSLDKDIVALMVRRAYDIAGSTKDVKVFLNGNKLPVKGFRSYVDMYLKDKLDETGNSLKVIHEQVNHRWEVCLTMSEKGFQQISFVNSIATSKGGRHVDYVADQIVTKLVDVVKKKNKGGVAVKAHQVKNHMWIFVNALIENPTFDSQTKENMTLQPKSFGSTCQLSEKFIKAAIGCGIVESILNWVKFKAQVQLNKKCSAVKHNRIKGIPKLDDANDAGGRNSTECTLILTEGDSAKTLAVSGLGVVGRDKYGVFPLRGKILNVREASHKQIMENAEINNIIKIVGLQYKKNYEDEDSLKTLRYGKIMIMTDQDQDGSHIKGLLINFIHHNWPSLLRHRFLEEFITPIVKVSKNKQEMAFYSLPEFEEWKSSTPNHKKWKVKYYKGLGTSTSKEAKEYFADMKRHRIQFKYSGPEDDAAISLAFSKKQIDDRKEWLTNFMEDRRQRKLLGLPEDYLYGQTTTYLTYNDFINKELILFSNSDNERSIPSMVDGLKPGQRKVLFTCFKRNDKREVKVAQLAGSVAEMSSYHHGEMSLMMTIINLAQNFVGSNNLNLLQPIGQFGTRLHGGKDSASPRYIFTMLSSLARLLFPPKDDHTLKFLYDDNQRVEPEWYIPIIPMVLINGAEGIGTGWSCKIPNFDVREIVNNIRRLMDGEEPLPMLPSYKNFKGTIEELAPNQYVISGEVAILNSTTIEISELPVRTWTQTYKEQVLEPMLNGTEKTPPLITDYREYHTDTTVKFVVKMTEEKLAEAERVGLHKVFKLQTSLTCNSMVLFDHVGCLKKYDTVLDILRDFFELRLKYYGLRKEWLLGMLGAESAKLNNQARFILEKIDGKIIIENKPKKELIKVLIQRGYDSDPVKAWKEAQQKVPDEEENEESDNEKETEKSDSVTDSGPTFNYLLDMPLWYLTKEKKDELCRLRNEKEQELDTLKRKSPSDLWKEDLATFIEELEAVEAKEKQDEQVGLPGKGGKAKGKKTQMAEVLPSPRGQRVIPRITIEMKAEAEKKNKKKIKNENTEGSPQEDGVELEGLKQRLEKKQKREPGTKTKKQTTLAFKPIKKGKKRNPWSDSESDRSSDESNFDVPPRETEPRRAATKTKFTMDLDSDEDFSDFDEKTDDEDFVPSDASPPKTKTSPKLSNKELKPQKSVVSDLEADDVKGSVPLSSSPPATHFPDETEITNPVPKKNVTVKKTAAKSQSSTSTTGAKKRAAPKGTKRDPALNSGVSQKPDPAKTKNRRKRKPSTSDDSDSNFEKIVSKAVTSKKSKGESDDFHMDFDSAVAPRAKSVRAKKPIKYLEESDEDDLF

| Structure (SMILES) | Activity (PC-3) | Activity (DU-145) | IC50 [1] | IC50 [2] | IC50 (HCT-15) | IC50 (LoVo) | IC50 (A549 [3]) | IC50 (MCF7 [4]; Homo sapiens, MCF7, 72 h) | MTD [5] | Activity (L1210 [6]) | IC50 (MCF7 [4]; mcf7) | Activity (A549 [7]) | UC50 [8] | Activity [9] | Activity (MCF7 [10]) | Activity (Homo sapiens) | Activity (MDA-MB-231) | Activity (L1210 [11]) |
| --- | --- | --- | --- | --- | --- | --- | --- | --- | --- | --- | --- | --- | --- | --- | --- | --- | --- | --- |
| COc1cccc2c1C(=O)c1c(O)c3c(c(O)c1C2=O)C[C@@](O)(C(=O)CO)C[C@@H]3O[C@H]1C[C@H](N)[C@H](O)[C@H](C)O1 | inactive | Active | – | – | – | – | – | – | – | – | – | – | – | – | – | – | – | – |
| CCOC(=O)CC(=O)Nc1cc2c3c(cccc3c1)C(=O)N(CCN(C)C)C2=O | – | – | > 10 µM | > 10 µM | > 10 µM | > 10 µM | > 10 µM | > 10 µM | > 80 mg/kg | 129% | – | – | – | – | – | – | – | – |
| CN(C)CCN1C(=O)c2cccc3cc(N)cc(c23)C1=O.Cl | – | – | 4.7 µM | 4.5 µM | 8.8 µM | 3.5 µM | 4.8 µM | – | – | 120% | 9 µM | – | – | – | – | – | – | – |
| CN(C)CCN1C(=O)c2cccc3cc(N)cc(c23)C1=O | – | – | – | – | – | – | – | – | – | – | – | inactive | 8 µM | Active | Active | Active | Active | – |
| CN(C)CCN1C(=O)c2cccc3cc(NC(=O)Cc4ccc(Cl)cc4)cc(c23)C1=O | – | – | 7 µM | 5.8 µM | 5.5 µM | 4.8 µM | 4.7 µM | 4.8 µM | 20 mg/kg | 200% | – | – | – | – | – | – | – | – |
| CN(C)CCN1C(=O)c2cccc3cc(NC(=O)NC(=O)CCl)cc(c23)C1=O | – | – | 3 µM | 3.3 µM | 4.5 µM | 2.9 µM | 4.1 µM | 4.9 µM | 20 mg/kg | – | – | – | – | – | – | – | – | 147% |
